FXIa inh 1536 – factor XIa (human) inhibition; 220,000 compounds, 0.14% hits; inhibition, % at 5 µM; AID 798; purified FXIa, Boc-Glu-Ala-Arg-AMC fluorogenic substrate; P03951;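 active = inhibition of at least 40%; inactive = inhibition below 40%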;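 note: fluorescence of freed AMC excited at 355 nm; 0% = enzyme without compound and 100% = no enzyme blank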
Target sequence (P03951 19-387 limits assumed): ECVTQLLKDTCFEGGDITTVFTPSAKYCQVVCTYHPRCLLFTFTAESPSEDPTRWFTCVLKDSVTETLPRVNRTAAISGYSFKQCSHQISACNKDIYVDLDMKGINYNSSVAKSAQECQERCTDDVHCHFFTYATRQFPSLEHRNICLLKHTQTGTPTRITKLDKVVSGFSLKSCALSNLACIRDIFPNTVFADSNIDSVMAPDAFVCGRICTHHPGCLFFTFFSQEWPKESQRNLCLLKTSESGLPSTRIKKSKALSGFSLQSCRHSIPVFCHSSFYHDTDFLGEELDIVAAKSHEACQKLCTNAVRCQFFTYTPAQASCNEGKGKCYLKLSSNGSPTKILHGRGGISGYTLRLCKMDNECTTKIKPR
Target sequence (P03951 388-625 limits assumed): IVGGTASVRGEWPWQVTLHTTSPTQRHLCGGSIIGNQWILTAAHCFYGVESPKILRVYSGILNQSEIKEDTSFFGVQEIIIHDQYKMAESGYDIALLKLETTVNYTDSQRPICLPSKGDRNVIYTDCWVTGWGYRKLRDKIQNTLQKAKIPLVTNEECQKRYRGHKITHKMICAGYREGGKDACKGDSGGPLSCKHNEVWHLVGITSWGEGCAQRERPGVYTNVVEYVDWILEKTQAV
FXIIa inh 1536 – factor XIIa (human) inhibition; P00748; purified FXIIa, Boc-QGR-AMC fluorogenic substrate, 2 h; inhibition, % at 5 µM; 220,000 compounds, 0.3% hits; in the data active = inhibition above about 40%;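 note: 0% = enzyme with no compound and 100% = blank without enzyme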
m-calpain inh – inhibitors of pig calpain II. purified calpain II, fluorogenic peptide substrate, 30 min. inhibition, % at 16 µM. 220,000 compounds, 0.37% hits. AID 1236;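 active = inhibition above about 50%, limit read from the data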
KLK5 inh – inhibitors of human kallikrein 5; 210,000 compounds, 0.59% hits; Q9Y337; inhibition, % at 5 µM; recombinant hK5, fluorogenic AMC substrate cleavage;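 active = inhibition of 40% or more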;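 note: 0% = enzyme controls without compound and 100% = no-enzyme blanks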
thrombin 1536 – thrombin (human) inhibition. inhibition, % at 5 µM. 220,000 compounds, 0.26% hits. AID 1046. alpha-thrombin, Boc-VPR-AMC fluorogenic substrate cleavage;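 active = inhibition at or above 40%; inactive = inhibition below 40%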;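 note: 0% = enzyme with no compound and 100% = wells without enzyme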
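System – human alpha-thrombin protein · Reagent – Boc-VPR-AMC substrate, 15 µM final · Compound – 5 µM single dose in 0.2% DMSO · Schedule – reaction at room temperature · Technique – AMC fluorescence at 355 nm excitation and 460 nm emission · Read-out basis – % inhibition relative to enzyme controls and enzyme-free blanks · Control set – no-compound enzyme wells and no-enzyme blanks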
* = called active by the depositor; i = inactive; nt = not tested or not shown. Shown are actives, neighbours in structure and some others; about 1.4% of the full set was active somewhere.

SMILES	FXIa inh 1536	FXIIa inh 1536	m-calpain inh	KLK5 inh	thrombin 1536
COc1cc(CCC(=O)Nc2cccc(C(F)(F)F)c2)cc(OC)c1OC	4	2	19	10	41*
Cc1ccc(N2CC(C(=O)N/N=C/c3cccc([N+](=O)[O-])c3)CC2=O)cc1 (configuration not stated)	5	17	13	33	104*
Cc1ccnc(NC(=O)c2ccc([N+](=O)[O-])o2)c1	12	10	-45	20	101*
CCOC(=O)C(=O)N(Nc1ccc(C)cc1)c1ccc(C)cc1	50*	24	6	34	11
COC(=O)Nc1ccc(S(=O)(=O)N2CCCC(C(=O)O)C2)cc1 (configuration not stated)	-4	2	-17	-7	1
Cc1cc(F)ccc1S(=O)(=O)Nc1ncnc2sc3c(c12)CCC3	41*	23	-44	11	2
N#Cc1nc(-c2ccccc2F)oc1NCCc1ccccc1	-3	8	-195	-3	-6
Cc1ccc(SCC(=O)Nc2cccc(-c3nnc(-c4ccco4)o3)c2)cc1	16	22	37	-24	-3
COc1cccc(C(=O)Nc2sc3c(c2C#N)CCN(C(C)=O)C3)c1	30	26	35	42*	4
CC(NC(=O)Cn1cc(C(=O)C2CC2)c2ccccc21)c1ccccc1 (configuration not stated)	1	11	-1	-5	1
Cc1ccc(NC2=NC3(CCCC3)N=C(N)N2)c(C)c1	-1	nt	13	1	-6
CC1CC(C)CN(S(=O)(=O)c2ccc(C(=O)N3CCN(c4ccccc4)CC3)cc2)C1 (configuration not stated)	1	5	7	40*	4
Nn1cnnc1SCC(=O)N(C1CCCCC1)C1CCCCC1	-2	8	-37	8	-10
Cc1c(C(=O)NCc2ccccc2)oc2ccc(S(=O)(=O)N3CCCC3)cc12	6	8	-25	-10	-2
O=C(Nc1sc2c(c1C(=O)NCC1CCCO1)CCCC2)c1cccs1 (configuration not stated)	6	19	22	54*	21
Cc1cc(C(=O)N(NC(=O)C(C)C)c2ccccc2)cs1	-3	1	-19	-4	-9
COc1cccc(OC)c1-c1nn2c(-c3ccco3)nnc2s1	8	45*	29	45*	38
Cc1cccc(NNC(=O)C2CCC2)c1	-3	5	-9	-5	2
S=c1[nH]nc(-c2ccccc2)n1CC1CCCO1 (configuration not stated)	1	1	-13	-2	3
Cc1ccccc1Nc1nc(-c2sc(NC(=O)c3ccco3)nc2C)cs1	18	17	-286	19	24
CCc1ccc(N2C(=O)C3C4CCC(C4=C(C)C)C3C2=O)cc1 (configuration not stated)	3	2	-1	-12	-4
CCOc1ccc(NC(=O)CCSc2nnc(C)s2)cc1	19	24	-16	46*	22
CCOc1ccccc1/C=C(/NC(=O)c1ccccc1)C(=O)NCC(=O)O	16	2	36	47*	11
COc1cc2c3c(c1)C1(C(=O)N3C(C)(C)C=C2C)C(C#N)=C(N)Oc2cc(O)ccc21 (configuration not stated)	4	25	-26	64*	12
O=C(c1ccco1)N1CCN(c2ncnc3scc(-c4cccs4)c23)CC1	6	6	-21	3	-2
SMILES	FXIa inh 1536	FXIIa inh 1536	m-calpain inh	KLK5 inh	thrombin 1536
O=C(Cc1ccc(Cl)cc1)Nc1ncc([N+](=O)[O-])s1	-3	2	77*	-7	-13
O=C1c2ccccc2C(=O)N1CCCCSc1nnnn1-c1ccccc1	1	11	54*	-17	2
COc1cccc(-c2nnc(SCC(=O)Nc3ccc4c(c3)OCCO4)n2Cc2ccco2)c1	9	17	27	47*	42*
C=C(C)CN=c1scc(C)n1/N=C/c1ccco1	4	10	7	43*	9
COc1ccc(OC)c(NC(=O)COC(=O)CSc2ccc(Cl)cc2)c1	12	14	90*	-3	3
COc1ccc(C2=NO[C@@H]3C(=O)N(c4ccc(C)cc4C)C(=O)[C@H]23)cc1OC	-7	0	21	-14	-3
COc1ccc(C)cc1NC(=O)COC(=O)C1CCN(C(=O)c2ccc(Cl)cc2)CC1	49*	26	20	28	27
COc1ccc(CNC(=O)COC(=O)CC2CC3CCC2C3)cc1OC (configuration not stated)	3	13	3	-15	-10
Cc1ccc(NC(=O)c2ccc(C(C)(C)C)cc2)cc1-n1cnnn1	-1	8	62*	-7	0
CC1CCN(c2nc3ccc(C(=O)N4CCN(Cc5ccc6c(c5)OCO6)CC4)cc3s2)CC1	3	5	-21	-2	1
CCN(CC)S(=O)(=O)c1cccc(C(=O)OCC(=O)c2ccc3c(c2)OCCO3)c1	-4	5	16	-17	-4
c1cncc(-c2nc3ccccc3o2)c1	-8	-8	nt	-13	0
CCOC(=O)c1sc(N)c(C#N)c1CSc1nc2ccc(C)cc2[nH]1	0	11	-24	40*	5
O=C(c1ccccc1)N1N=C(c2ccccc2)CC1c1ccccc1[N+](=O)[O-] (configuration not stated)	3	6	-3	-25	-1
FC(F)(F)c1cc(-c2ccco2)nc(NCc2cccs2)n1	19	23	-30	-3	-4
COc1ccc(Oc2ccc3c(C(F)(F)F)cc(C(F)(F)F)nc3n2)cc1	-22	17	-27	-18	4
Cc1nc(N2CCN(c3ccccc3)CC2)nc2c1C(=O)CC(c1ccccc1)C2 (configuration not stated)	3	13	11	8	-2
CN(C)c1ccc(N=Nc2ccccc2C(=O)OCC(=O)NC2CCCC2)cc1	-4	4	31	5	-8
C=CCNc1ccc(N2C(=O)C3CCC(C)CC3C2=O)cc1[N+](=O)[O-] (configuration not stated)	0	9	67*	4	-2
Cc1nonc1OC(C)CNCCNc1ccc([N+](=O)[O-])cc1 (configuration not stated)	-10	43*	-14	8	2
CSCCC(NC(=O)c1ccccc1)C(=O)Nc1ccc(NC(C)=O)cc1 (configuration not stated)	4	14	-1	-24	-2
Cc1ccc(NC(=O)C2CCCN(S(=O)(=O)c3cnc[nH]3)C2)cc1F (configuration not stated)	11	12	-2	71*	19
CCCc1ccc(OC(=O)c2cccs2)cc1	4	9	-3	5	1
Cc1ccc(C(=O)NNC(=O)c2ccc3ncccc3c2)cc1	-7	-1	52*	-13	-4
Cc1ccc(CNc2nc(Cl)c(C#N)s2)cc1	-2	4	76*	-3	-3
Cc1ccc(-c2cn3cccc(C)c3n2)cc1	-4	5	-44	-4	-8
CCN(CC)S(=O)(=O)c1cc(C(=O)Nc2nncs2)c(Cl)cc1Cl	3	3	20	62*	15
COc1ccc(CCNC(=O)c2c(N)no[n+]2[O-])cc1OC	-7	8	-9	0	-24
Cc1nc([N+](=O)[O-])c(Sc2nc3ccccc3n2C)n1Cc1ccccc1	-2	8	-4	-20	-12

Assay outcomes (PubChem)
